Values after ≈ are worked out from the molar mass of the structure shown.
Tests used:
Format in all cases: functional
Staphylococcus aureus [1] = assay: Antimicrobial activity against macrolide, licosamide streptogramin-resistant Staphylococcus aureus 90265/97 by broth microdilution method
Outline: (§1)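 MIC determined by the standard broth microdilution method; values reported in mg/L. Reference macrolide antibiotics were tested alongside as comparators.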

Staphylococcus aureus [2] = assay: Antimicrobial activity against Staphylococcus aureus ATCC 13709 by broth microdilution method; outline: as §1
Streptococcus pneumoniae [3] = assay: Antimicrobial activity against Streptococcus pneumoniae SP030 by broth microdilution method
Outline: (§2)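 Standard broth microdilution assay. Read-out is the minimum inhibitory concentration, reported in mg/L.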

Streptococcus pyogenes [4] = assay: Antimicrobial activity against Streptococcus pyogenes 3565 by broth microdilution method; outline: as §2
Streptococcus pneumoniae [5] = assay: Antimicrobial activity against Streptococcus pneumoniae 134 GR-M by broth microdilution method; outline: as §2
Streptococcus pyogenes [6] = assay: Antimicrobial activity against Streptococcus pyogenes Finland 2 by broth microdilution method; outline: as §1
Streptococcus pneumoniae [7] = assay: Antimicrobial activity against Streptococcus pneumoniae 58 spain by broth microdilution method; outline: as §2
Streptococcus pyogenes [8] = assay: Antimicrobial activity against Streptococcus pyogenes 166 GR-Micro by broth microdilution method; outline: as §2
Haemophilus influenzae = assay: Antimicrobial activity against Haemophilus influenzae ATCC 49247 by broth microdilution method; outline: as §2
Streptococcus pyogenes [9] = assay: Antimicrobial activity against macrolide-resistant Streptococcus pyogenes Finland 2 by broth microdilution method; outline: as §1
Staphylococcus aureus [10] = assay: Antimicrobial activity against efflux-mediated macrolide-resistant Staphylococcus aureus PK1 by broth microdilution method; outline: as §1

| SMILES | MIC (Staphylococcus aureus [1]) | MIC (Staphylococcus aureus [2]) | MIC (Streptococcus pneumoniae [3]) | MIC (Streptococcus pyogenes [4]) | MIC (Streptococcus pneumoniae [5]) | MIC (Streptococcus pyogenes [6]) | MIC (Streptococcus pneumoniae [7]) | MIC (Streptococcus pyogenes [8]) | MIC (Haemophilus influenzae) | MIC (Streptococcus pyogenes [9]) | MIC (Staphylococcus aureus [10]) |
| --- | --- | --- | --- | --- | --- | --- | --- | --- | --- | --- | --- |
| CCOC(=O)CCCCCOCC#Cc1ccc2c(c1)c(=O)c(C(=O)OCC)cn2CC | > 64 µg/mL | > 64 µg/mL | 16 µg/mL (≈ 36.2 µM) | 8 µg/mL (≈ 18.1 µM) | 64 µg/mL (≈ 145 µM) | > 64 µg/mL | 64 µg/mL (≈ 145 µM) | > 64 µg/mL | > 64 µg/mL | > 64 µg/mL | > 64 µg/mL |
| CCn1cc(C(=O)O)c(=O)c2cc(C#CCOCCCCCC(=O)O)ccc21 | > 64 µg/mL | > 64 µg/mL | > 64 µg/mL | > 64 µg/mL | > 64 µg/mL | > 64 µg/mL | > 64 µg/mL | > 64 µg/mL | > 64 µg/mL |  | > 64 µg/mL |
| CCOC(=O)CCCCOCC#Cc1ccc2c(c1)c(=O)c(C(=O)OCC)cn2CC | > 64 µg/mL | > 64 µg/mL | > 64 µg/mL | > 64 µg/mL | > 64 µg/mL | > 64 µg/mL | > 64 µg/mL | > 64 µg/mL | > 64 µg/mL |  | > 64 µg/mL |
| CCn1cc(C(=O)O)c(=O)c2cc(C#CCOCCCCC(=O)O)ccc21 | > 64 µg/mL | > 64 µg/mL | 1 µg/mL (≈ 2.69 µM) | 1 µg/mL (≈ 2.69 µM) | > 64 µg/mL | 16 µg/mL (≈ 43.1 µM) | 2 µg/mL (≈ 5.39 µM) | > 64 µg/mL | > 64 µg/mL | 16 µg/mL (≈ 43.1 µM) | > 64 µg/mL |
| CC[C@H]1OC(=O)[C@H](C)[C@@H](O[C@H]2C[C@@](C)(OC)[C@@H](OC(=O)CCCCCOCCCc3ccc4c(c3)c(=O)c(C(=O)O)cn4CC)[C@H](C)O2)[C@H](C)[C@@H](O[C@@H]2O[C@H](C)C[C@H](N(C)C)[C@H]2O)[C@](C)(O)C[C@@H](C)CN(C)[C@H](C)[C@@H](O)[C@]1(C)O | 0.25 µg/mL (≈ 0.223 µM) | 0.25 µg/mL (≈ 0.223 µM) | < 0.125 µg/mL | < 0.125 µg/mL | < 0.125 µg/mL | < 0.125 µg/mL | < 0.125 µg/mL | < 0.125 µg/mL | 0.5 µg/mL (≈ 0.446 µM) |  | 0.25 µg/mL (≈ 0.223 µM) |
| CC[C@H]1OC(=O)[C@H](C)[C@@H](O[C@H]2C[C@@](C)(OC)[C@@H](OC(=O)CCCCCOCCCc3ccc4c(c3)c(=O)c(C(=O)O)cn4CC)[C@H](C)O2)[C@H](C)[C@@H](O[C@@H]2O[C@H](C)C[C@H](N(C)C)[C@H]2O)[C@](C)(O)C[C@@H](C)CN(C)[C@H](C)[C@@H](OC)[C@]1(C)O | 2 µg/mL (≈ 1.76 µM) | 1 µg/mL (≈ 0.881 µM) | < 0.125 µg/mL | < 0.125 µg/mL | 0.5 µg/mL (≈ 0.441 µM) | < 0.125 µg/mL | < 0.125 µg/mL | 0.5 µg/mL (≈ 0.441 µM) | 1 µg/mL (≈ 0.881 µM) |  | 1 µg/mL (≈ 0.881 µM) |
| CC[C@H]1OC(=O)[C@H](C)[C@@H](O[C@H]2C[C@@](C)(OC)[C@@H](OC(=O)CCCCOCC#Cc3ccc4c(c3)c(=O)c(C(=O)O)cn4CC)[C@H](C)O2)[C@H](C)[C@@H](O[C@@H]2O[C@H](C)C[C@H](N(C)C)[C@H]2O)[C@](C)(O)C[C@@H](C)CN(C)[C@H](C)[C@@H](O)[C@]1(C)O | 4 µg/mL (≈ 3.63 µM) | 0.5 µg/mL (≈ 0.454 µM) | < 0.125 µg/mL | < 0.125 µg/mL | 0.5 µg/mL (≈ 0.454 µM) | < 0.125 µg/mL | < 0.125 µg/mL | 1 µg/mL (≈ 0.907 µM) | 1 µg/mL (≈ 0.907 µM) |  | 0.5 µg/mL (≈ 0.454 µM) |
| CC[C@H]1OC(=O)[C@H](C)[C@@H](O[C@H]2C[C@@](C)(OC)[C@@H](OC(=O)CCCCOCCCc3ccc4c(c3)c(=O)c(C(=O)O)cn4CC)[C@H](C)O2)[C@H](C)[C@@H](O[C@@H]2O[C@H](C)C[C@H](N(C)C)[C@H]2O)[C@](C)(O)C[C@@H](C)CN(C)[C@H](C)[C@@H](O)[C@]1(C)O | 4 µg/mL (≈ 3.62 µM) | 0.5 µg/mL (≈ 0.452 µM) | < 0.125 µg/mL | < 0.125 µg/mL | 0.25 µg/mL (≈ 0.226 µM) | < 0.125 µg/mL | < 0.125 µg/mL | 0.25 µg/mL (≈ 0.226 µM) | 2 µg/mL (≈ 1.81 µM) |  | 0.5 µg/mL (≈ 0.452 µM) |
| CC[C@H]1OC(=O)[C@H](C)[C@@H](O[C@H]2C[C@@](C)(OC)[C@@H](OC(=O)CCCCCOCC#Cc3ccc4c(c3)c(=O)c(C(=O)O)cn4CC)[C@H](C)O2)[C@H](C)[C@@H](O[C@@H]2O[C@H](C)C[C@H](N(C)C)[C@H]2O)[C@](C)(OC)C[C@@H](C)C(=O)[C@H](C)[C@@H](O)[C@]1(C)O | 8 µg/mL (≈ 7.17 µM) | 2 µg/mL (≈ 1.79 µM) | < 0.125 µg/mL | < 0.125 µg/mL | 4 µg/mL (≈ 3.59 µM) | < 0.125 µg/mL | < 0.125 µg/mL | 2 µg/mL (≈ 1.79 µM) | 16 µg/mL (≈ 14.3 µM) |  | 2 µg/mL (≈ 1.79 µM) |
| CC[C@H]1OC(=O)[C@H](C)[C@@H](O[C@H]2C[C@@](C)(OC)[C@@H](OC(=O)CCCCCOCCCc3ccc4c(c3)c(=O)c(C(=O)O)cn4CC)[C@H](C)O2)[C@H](C)[C@@H](O[C@@H]2O[C@H](C)C[C@H](N(C)C)[C@H]2O)[C@](C)(OC)C[C@@H](C)C(=O)[C@H](C)[C@@H](O)[C@]1(C)O | 4 µg/mL (≈ 3.57 µM) | 2 µg/mL (≈ 1.79 µM) | < 0.125 µg/mL | < 0.125 µg/mL | 1 µg/mL (≈ 0.893 µM) | < 0.125 µg/mL | < 0.125 µg/mL | < 0.125 µg/mL | 8 µg/mL (≈ 7.15 µM) |  | 2 µg/mL (≈ 1.79 µM) |
| CC[C@H]1OC(=O)[C@H](C)[C@@H](O[C@H]2C[C@@](C)(OC)[C@@H](O)[C@H](C)O2)[C@H](C)[C@@H](O[C@@H]2O[C@H](C)C[C@H](N(C)C)[C@H]2O)[C@](C)(O)C[C@@H](C)CN(C)[C@H](C)[C@@H](O)[C@]1(C)O [AZITHROMYCIN] | > 64 µg/mL | 0.5 µg/mL (≈ 0.668 µM) | < 0.125 µg/mL | < 0.125 µg/mL | > 64 µg/mL | 16 µg/mL (≈ 21.4 µM) | > 64 µg/mL | > 64 µg/mL | 1 µg/mL (≈ 1.34 µM) | 16 µg/mL (≈ 21.4 µM) | > 64 µg/mL |
| CC[C@H]1OC(=O)[C@H](C)[C@@H](O[C@H]2C[C@@](C)(OC)[C@@H](O)[C@H](C)O2)[C@H](C)[C@@H](O[C@@H]2O[C@H](C)C[C@H](N(C)C)[C@H]2O)[C@](C)(OC)C[C@@H](C)C(=O)[C@H](C)[C@@H](O)[C@]1(C)O [CLARITHROMYCIN] | > 64 µg/mL | ≤ 0.125 µg/mL | ≤ 0.125 µg/mL | ≤ 0.125 µg/mL | > 64 µg/mL | 4 µg/mL (≈ 5.35 µM) | > 64 µg/mL | > 64 µg/mL | 8 µg/mL (≈ 10.7 µM) | 4 µg/mL (≈ 5.35 µM) | 32 µg/mL (≈ 42.8 µM) |
| CC[C@H]1OC(=O)[C@H](C)C(=O)[C@H](C)[C@@H](O[C@@H]2O[C@H](C)C[C@H](N(C)C)[C@H]2O)[C@](C)(OC)C[C@@H](C)C(=O)[C@H](C)[C@H]2N(CCCCn3cnc(-c4cccnc4)c3)C(=O)O[C@]12C [TELITHROMYCIN] | < 0.125 µg/mL | 0.25 µg/mL (≈ 0.308 µM) | < 0.125 µg/mL | < 0.125 µg/mL | 0.25 µg/mL (≈ 0.308 µM) | 0.5 µg/mL (≈ 0.616 µM) | 0.25 µg/mL (≈ 0.308 µM) | 16 µg/mL (≈ 19.7 µM) | 1 µg/mL (≈ 1.23 µM) | 0.5 µg/mL (≈ 0.616 µM) | 0.125 µg/mL (≈ 0.154 µM) |
